In ChEMBL document CHEMBL3867483, “Gaining in pan-affinity towards sigma 1 and sigma 2 receptors. SAR studies on arylalkylamines” (Bioorg Med Chem, 2017):
One block for each compound: values may come before it.

Legend:
[1] = target: Sigma non-opioid intracellular receptor 1 (Cavia porcellus, UniProt Q60492); assay: Displacement of [3H]-(+)-pentazocine from sigma 1 receptor in guinea pig cerebral cortex membranes after 120 mins by scintillation counting analysis; set-up: species or system Membrane
[2] = Displacement of [3H]-DTG from sigma 2 receptor in rat liver membranes after 120 mins by scintillation counting analysis; type: cell membranes, Membrane
In short: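 Rat liver homogenate (150 μg) incubated 120 min at room temperature with 3 nM [3H]-DTG in 50 mM Tris-HCl pH 8.0. Excess unlabeled (+)-pentazocine masked S1R, and high unlabeled DTG defined nonspecific binding. Compound at 10^-10 to 10^-5 M final, in duplicate. Filtered through PEI-presoaked filtermats and counted by scintillation. IC50 from nonlinear regression, converted to Ki by Cheng-Prusoff; mean ± SEM of three experiments.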

[3] = Selectivity ratio of Ki for sigma 2 receptor in rat liver membranes to Ki for sigma 1 receptor in guinea pig cerebral cortex membranes; type: cell membranes
In short: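 Ratio computed as Ki at S2R (rat liver, [3H]-DTG with S1R masked by (+)-pentazocine) divided by Ki at S1R (guinea pig cortex, [3H](+)-pentazocine). Both Ki values come from Cheng-Prusoff conversion of IC50s from 120 min displacement assays, each the mean of three experiments.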

Chain of Sigma non-opioid intracellular receptor 1 (Q60492 whole entry): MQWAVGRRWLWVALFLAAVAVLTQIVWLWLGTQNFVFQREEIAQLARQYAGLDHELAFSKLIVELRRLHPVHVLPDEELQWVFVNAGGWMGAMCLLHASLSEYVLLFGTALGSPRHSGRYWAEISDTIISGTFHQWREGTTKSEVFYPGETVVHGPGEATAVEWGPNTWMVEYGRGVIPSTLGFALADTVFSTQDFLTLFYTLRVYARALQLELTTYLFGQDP

Structure (SMILES): CC(CCN(C)C)c1ccccc1 (racemic)
Ki [1]: 0.427 µM | Ki [2]: > 1 µM

Structure (SMILES): COc1ccc(C(C)CCN2CCCCC2)cc1 (racemic)
Ki [1]: 0.02 µM | Ki [2]: 0.058 µM | Ratio Ki [3]: 2.9

Structure (SMILES): COc1cccc(C(C)CCN2CCOCC2)c1 (racemic)
Ki [1]: 0.137 µM | Ki [2]: 0.092 µM | Ratio Ki [3]: 0.67

Structure (SMILES): COc1ccc(C(C)CCN(C)C)cc1 (racemic)
Ki [1]: 0.116 µM | Ki [2]: 0.255 µM | Ratio Ki [3]: 2.2

Structure (SMILES): COc1ccc(C(C)CCN2CCOCC2)cc1 (racemic)
Ki [1]: 0.076 µM | Ki [2]: 0.068 µM | Ratio Ki [3]: 0.89

Structure (SMILES): CC(CCN1CCOCC1)c1ccccc1 (racemic)
Ki [1]: 0.085 µM | Ki [2]: 0.071 µM | Ratio Ki [3]: 1.2

Structure (SMILES): COc1cccc(C(C)CCN(C)C)c1 (stereo not given)
Ki [1]: 0.239 µM | Ki [2]: 0.864 µM | Ratio Ki [3]: 3.62

Structure (SMILES): CC(CCN1CCC(Cc2ccccc2)CC1)c1ccc2ccccc2c1 (racemic)
Ki [1]: 0.019 µM | Ki [2]: 0.144 µM | Ratio Ki [3]: 7.6

The next compounds have a lower Ki [2] than those just listed; values first:

Ki [1]: 0.0054 µM | Ki [2]: 0.033 µM | Ratio Ki [3]: 6.1
Structure (SMILES): CC(CCN1CCOCC1)c1ccc2ccccc2c1 (racemic)

Ki [1]: 0.046 µM | Ki [2]: 0.056 µM | Ratio Ki [3]: 1.22
Structure (SMILES): CC(CCN1CCCCC1)c1ccccc1 (racemic)

Ki [2]: 0.0438 µM | Ratio Ki [3]: 22
Structure (SMILES): CC(CCN(C)C)c1ccc2ccccc2c1 (racemic)

Ki [1]: 0.0015 µM | Ki [2]: 0.05 µM | Ratio Ki [3]: 33.3
Structure (SMILES): CC(CCN1CCCCC1)c1ccc2ccccc2c1 (racemic)

Ki [1]: 0.0029 µM | Ki [2]: 0.014 µM | Ratio Ki [3]: 4.83
Structure (SMILES): COc1cccc(C(C)CCN2CCC(Cc3ccccc3)CC2)c1 (racemic)

Ki [2]: 0.0065 µM | Ratio Ki [3]: 3.1
Structure (SMILES): CC(CCN1CCC(Cc2ccccc2)CC1)c1ccccc1 (racemic)

Ki [1]: 0.036 µM | Ki [2]: 0.035 µM | Ratio Ki [3]: 0.97
Structure (SMILES): COc1cccc(C(C)CCN2CCCCC2)c1 (racemic)

Ki [1]: 0.0035 µM | Ki [2]: 0.018 µM | Ratio Ki [3]: 5.14
Structure (SMILES): COc1ccc(C(C)CCN2CCC(Cc3ccccc3)CC2)cc1 (racemic)
